System: MDA-MB-231
Test: Cytotoxicity against human MDA-MB-231 cells assessed as growth inhibition after 72 hrs by MTT assay
Assay type: functional
Conditions: MDA-MB-231, 72 h
In short: (§1)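 Growth inhibition read by MTT after 72 h incubation of the indicated cells with drug; GI50 taken from this assay.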
In the case of `NCCCOc1cc(C(=O)NCCOc2cc3ccccc3cc2C(=O)Nc2ccc(Cl)cc2O)cc2ccccc12`, the GI50 is reported as 2.68 µM. With `NCCCOc1cc(C(=O)NCCOc2cc3ccccc3cc2C(=O)Nc2ccc(Cl)cc2O)c2ccccc2c1` the GI50 was 3.82 µM. For `NCCCOc1c(C(=O)NCCOc2cc3ccccc3cc2C(=O)Nc2ccc(Cl)cc2O)ccc2ccccc12`, the GI50 was 3.12 µM. With `NCCCOc1ccc2ccccc2c1C(=O)NCCOc1cc2ccccc2cc1C(=O)Nc1ccc(Cl)cc1O` the GI50 was 4.31 µM.

System: not listed separately
Test: Inhibition of forskolin-stimulated CREB (unknown origin)-mediated gene transcription in HEK293T cells preincubated for 30 mins followed by forskolin-stimulation measured after 6 hrs by luciferase reporter gene assay
Assay type: cell-based
Conditions: Homo sapiens, HEK-293T
In short: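 HEK 293T cells transfected with a renilla luciferase reporter driven by three tandem CRE copies. Treated with increasing compound concentrations (50 nM to 50 μM) for 30 min, then forskolin (10 μM) for 6 h, then luciferase measured. Luciferase normalized to lysate protein concentration. IC50 by non-linear regression of dose-response curves.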
`NCCCOc1cc(C(=O)NCCOc2cc3ccccc3cc2C(=O)Nc2ccc(Cl)cc2O)cc2ccccc12` gave an IC50 of 17.2 µM. With `NCCCOc1cc(C(=O)NCCOc2cc3ccccc3cc2C(=O)Nc2ccc(Cl)cc2O)c2ccccc2c1` the IC50 was 19 µM. With `NCCCOc1c(C(=O)NCCOc2cc3ccccc3cc2C(=O)Nc2ccc(Cl)cc2O)ccc2ccccc12` the IC50 was 24 µM. `NCCCOc1ccc2ccccc2c1C(=O)NCCOc1cc2ccccc2cc1C(=O)Nc1ccc(Cl)cc1O` showed an IC50 of 18.9 µM.

System: MDA-MB-468
Test: Cytotoxicity against human MDA-MB-468 cells assessed as growth inhibition after 72 hrs by MTT assay
Assay type: functional
Conditions: MDA-MB-468, 72 h
In short: as §1
For `NCCCOc1cc(C(=O)NCCOc2cc3ccccc3cc2C(=O)Nc2ccc(Cl)cc2O)cc2ccccc12`, the GI50 was 550 nM. For `NCCCOc1cc(C(=O)NCCOc2cc3ccccc3cc2C(=O)Nc2ccc(Cl)cc2O)c2ccccc2c1`, the GI50 was 1650 nM. `NCCCOc1c(C(=O)NCCOc2cc3ccccc3cc2C(=O)Nc2ccc(Cl)cc2O)ccc2ccccc12` gave a GI50 of 1930 nM. In the case of `NCCCOc1ccc2ccccc2c1C(=O)NCCOc1cc2ccccc2cc1C(=O)Nc1ccc(Cl)cc1O`, the GI50 is reported as 1700 nM.

From ChEMBL document CHEMBL4000230, “Design, synthesis and biological evaluation of regioisomers of 666-15 as inhibitors of CREB-mediated gene transcription” (Bioorg Med Chem Lett, 2017)
